# In ChEMBL document CHEMBL1152825, “Pseudomonas aeruginosa may accumulate drug resistance mechanisms without losing its ability to cause bloodstream infections” (2007):
# How the values were obtained:
# Pseudomonas aeruginosa [1] = assay: Antibacterial activity against beta-lactams resistant Pseudomonas aeruginosa isolate expressing AmpC, MexAB-OprM pump, MexXY-OprM pump by macrodilution technique; assay type: functional
# How it was run: (§1)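 MICs by agar macrodilution on Mueller-Hinton agar with calibrated divalent cations. Isolates were graded susceptible, intermediate or resistant by CLSI breakpoints. Resistance was defined as a ≥fourfold MIC rise over reference strain PAO1. Resistance mechanisms were assigned by RT-PCR (PAO1-derived overexpressing mutants as controls) and gene complementation.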
# Pseudomonas aeruginosa [2] = assay: Antibacterial activity against beta-lactams resistant Pseudomonas aeruginosa isolate expressing MexAB-OprM pump by macrodilution technique; assay type: functional; how it was run: as §1
# Pseudomonas aeruginosa [3] = assay: Antibacterial activity against beta-lactams resistant Pseudomonas aeruginosa isolate expressing OXA2 by macrodilution technique; assay type: functional; how it was run: as §1
# Pseudomonas aeruginosa [4] = assay: Antibacterial activity against beta-lactams resistant Pseudomonas aeruginosa isolate expressing AmpC by macrodilution technique; assay type: functional; how it was run: as §1
# Pseudomonas aeruginosa [5] = assay: Antibacterial activity against beta-lactams resistant Pseudomonas aeruginosa isolate expressing AmpC, MexAB-OprM pump by macrodilution technique; assay type: functional
# How it was run: as §1, with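 “Bloodstream P. aeruginosa isolates from patients in six French teaching hospitals (1999–2004). MICs” for “MICs”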
# Pseudomonas aeruginosa [6] = assay: Antibacterial activity against beta-lactams resistant Pseudomonas aeruginosa isolate expressing MexAB-OprM pump, MexXY-OprM pump by macrodilution technique; assay type: functional; how it was run: as §1
# Pseudomonas aeruginosa [7] = assay: Antibacterial activity against aminoglycoside-resistant Pseudomonas aeruginosa isolate expressing MexXY-OprM pump, AAC(6')-1, ANT(2'')-1 by macrodilution technique; assay type: functional
# How it was run: as §1, with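 “Bloodstream P. aeruginosa isolates from patients in six French teaching hospitals (1999–2004). MICs” for “MICs”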
# Pseudomonas aeruginosa [8] = assay: Antibacterial activity against aminoglycoside-resistant Pseudomonas aeruginosa isolate expressing MexXY-OprM pump, ANT(2'')-1 by macrodilution technique; assay type: functional
# How it was run: as §1, with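 “Bloodstream P. aeruginosa isolates from patients in six French teaching hospitals (1999–2004). MICs” for “MICs”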
# Pseudomonas aeruginosa [9] = assay: Antibacterial activity against aminoglycoside-resistant Pseudomonas aeruginosa isolate expressing AAC(6')-1, ANT(2'')-1 by macrodilution technique; assay type: functional
# How it was run: as §1, with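 “Bloodstream P. aeruginosa isolates from patients in six French teaching hospitals (1999–2004). MICs” for “MICs”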
# Pseudomonas aeruginosa [10] = assay: Antibacterial activity against Pseudomonas aeruginosa clinical isolate by macrodilution technique; assay type: functional
# Pseudomonas aeruginosa [11] = assay: Antibacterial activity against Pseudomonas aeruginosa clinical isolates assessed as susceptible rate by macrodilution technique; assay type: functional
# Pseudomonas aeruginosa [12] = assay: Antibacterial activity against aminoglycoside-resistant Pseudomonas aeruginosa isolate expressing MexXY-OprM pump by macrodilution technique; assay type: functional
# How it was run: as §1, with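 “Bloodstream P. aeruginosa isolates from patients in six French teaching hospitals (1999–2004). MICs” for “MICs”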
# Pseudomonas aeruginosa [13] = assay: Antibacterial activity against aminoglycoside-resistant Pseudomonas aeruginosa isolate expressing MexXY-OprM pump, AAC(6')-1, AAC(3')-1 by macrodilution technique; assay type: functional
# How it was run: as §1, with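 “Bloodstream P. aeruginosa isolates from patients in six French teaching hospitals (1999–2004). MICs” for “MICs”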
# Pseudomonas aeruginosa [14] = assay: Antibacterial activity against aminoglycoside-resistant Pseudomonas aeruginosa isolate expressing ANT(2'')-1 by macrodilution technique; assay type: functional
# How it was run: as §1, with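 “Bloodstream P. aeruginosa isolates from patients in six French teaching hospitals (1999–2004). MICs” for “MICs”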
# Pseudomonas aeruginosa [15] = assay: Antibacterial activity against aminoglycoside-resistant Pseudomonas aeruginosa isolate expressing AAC(6')-1 by macrodilution technique; assay type: functional
# How it was run: as §1, with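 “Bloodstream P. aeruginosa isolates from patients in six French teaching hospitals (1999–2004). MICs” for “MICs”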
# Pseudomonas aeruginosa [16] = assay: Antibacterial activity against aminoglycoside-resistant Pseudomonas aeruginosa isolate expressing MexXY-OprM pump, AAC(3')-1 by macrodilution technique; assay type: functional
# How it was run: as §1, with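 “Bloodstream P. aeruginosa isolates from patients in six French teaching hospitals (1999–2004). MICs” for “MICs”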
# Pseudomonas aeruginosa [17] = assay: Antibacterial activity against wild type Pseudomonas aeruginosa isolate by macrodilution technique; assay type: functional; how it was run: as §1
# Pseudomonas aeruginosa [18] = assay: Antibacterial activity against wild type Pseudomonas aeruginosa PAO1 by macrodilution technique; assay type: functional
# How it was run: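 Wild-type reference strain PAO1. MIC by agar macrodilution on Mueller-Hinton agar with calibrated divalent cations. It served as the baseline for defining a ≥fourfold MIC increase in clinical isolates, and as the expression reference in RT-PCR.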
# Pseudomonas aeruginosa [19] = assay: Antibacterial activity against Pseudomonas aeruginosa clinical isolates assessed as resistant rate by macrodilution technique; assay type: functional
# Pseudomonas aeruginosa [20] = assay: Antibacterial activity against aminoglycoside-resistant Pseudomonas aeruginosa isolate expressing MexXY-OprM pump, AAC(6')-1 by macrodilution technique; assay type: functional
# How it was run: as §1, with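 “Bloodstream P. aeruginosa isolates from patients in six French teaching hospitals (1999–2004). MICs” for “MICs”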
# Pseudomonas aeruginosa [21] = assay: Antibacterial activity against MexXY-OprM pump-independent aminoglycoside-resistant Pseudomonas aeruginosa isolate by macrodilution technique; assay type: functional
# How it was run: as §1, with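 “Bloodstream P. aeruginosa isolates from patients in six French teaching hospitals (1999–2004). MICs” for “MICs”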
# Pseudomonas aeruginosa [22] = assay: Antibacterial activity against beta-lactams resistant Pseudomonas aeruginosa isolate expressing MexXY-OprM pump, TEM-2 by macrodilution technique; assay type: functional; how it was run: as §1
# Pseudomonas aeruginosa [23] = assay: Antibacterial activity against beta-lactams resistant Pseudomonas aeruginosa isolate expressing AmpC, PSE-1, MexXY-OprM pump by macrodilution technique; assay type: functional; how it was run: as §1
# Pseudomonas aeruginosa [24] = assay: Antibacterial activity against beta-lactams resistant Pseudomonas aeruginosa isolate expressing AmpC, MexXY-OprM pump by macrodilution technique; assay type: functional; how it was run: as §1
# Pseudomonas aeruginosa [25] = assay: Antibacterial activity against beta-lactams resistant OprD-deficient Pseudomonas aeruginosa isolate by macrodilution technique; assay type: functional; how it was run: as §1
# Pseudomonas aeruginosa [26] = assay: Antibacterial activity against beta-lactams resistant Pseudomonas aeruginosa isolate expressing PSE-1 by macrodilution technique; assay type: functional; how it was run: as §1
# Pseudomonas aeruginosa [27] = assay: Antibacterial activity against beta-lactams resistant Pseudomonas aeruginosa isolate expressing PSE-1, MexXY-OprM pump by macrodilution technique; assay type: functional; how it was run: as §1
# Pseudomonas aeruginosa [28] = assay: Antibacterial activity against beta-lactams resistant Pseudomonas aeruginosa isolate expressing MexXY-OprM pump by macrodilution technique; assay type: functional; how it was run: as §1
# Pseudomonas aeruginosa [29] = assay: Antibacterial activity against beta-lactams resistant Pseudomonas aeruginosa isolate expressing AmpC, MexXY-OprM pump, TEM-2 by macrodilution technique; assay type: functional; how it was run: as §1
# Pseudomonas aeruginosa [30] = assay: Antibacterial activity against fluoroquinolone-resistant Pseudomonas aeruginosa isolate with GyrA mutant by macrodilution technique
SMILES,MIC (Pseudomonas aeruginosa [1]) [µg/mL],MIC (Pseudomonas aeruginosa [2]) [µg/mL],MIC (Pseudomonas aeruginosa [3]) [µg/mL],MIC (Pseudomonas aeruginosa [4]) [µg/mL],MIC (Pseudomonas aeruginosa [5]) [µg/mL],MIC (Pseudomonas aeruginosa [6]) [µg/mL],MIC50 (Pseudomonas aeruginosa [10]) [µg/mL],MIC90 (Pseudomonas aeruginosa [10]) [µg/mL],Activity (Pseudomonas aeruginosa [11]) [%],MIC (Pseudomonas aeruginosa [18]) [µg/mL],Activity (Pseudomonas aeruginosa [19]) [%],MIC (Pseudomonas aeruginosa [22]) [µg/mL],further results
CO/N=C(\C(=O)N[C@@H]1C(=O)N2C(C(=O)[O-])=C(C[N+]3(C)CCCC3)CS[C@H]12)c1csc(N)n1,8,8,2,8,8,8,,,,,,,
NCC[C@H](O)C(=O)N[C@@H]1C[C@H](N)[C@@H](O[C@H]2O[C@H](CN)[C@@H](O)[C@H](O)[C@H]2O)[C@H](O)[C@H]1O[C@H]1O[C@H](CO)[C@@H](O)[C@H](N)[C@H]1O [AMIKACIN],,,,,,,4,16,93.3,4,1.7,,MIC (Pseudomonas aeruginosa [7]): 16 µg/mL; MIC (Pseudomonas aeruginosa [8]): 8 µg/mL; MIC (Pseudomonas aeruginosa [9]): 16 µg/mL; MIC (Pseudomonas aeruginosa [12]): 8 µg/mL; MIC (Pseudomonas aeruginosa [13]): 128 µg/mL; MIC (Pseudomonas aeruginosa [14]): 4 µg/mL; MIC (Pseudomonas aeruginosa [15]): 16 µg/mL; MIC (Pseudomonas aeruginosa [16]): 8 µg/mL; MIC (Pseudomonas aeruginosa [17]): 4 µg/mL; MIC (Pseudomonas aeruginosa [20]): 32 µg/mL; MIC (Pseudomonas aeruginosa [21]): 8 µg/mL
C[C@H]1[C@H](NC(=O)/C(=N\OC(C)(C)C(=O)O)c2csc(N)n2)C(=O)N1S(=O)(=O)O [AZTREONAM],,,,,8,,,,,,,8,
CC(C)(O/N=C(\C(=O)N[C@@H]1C(=O)N2C(C(=O)[O-])=C(C[n+]3ccccc3)CS[C@H]12)c1csc(N)n1)C(=O)O [CEFTAZIDIME],16,4,2,16,4,2,2,8,90,1,3.3,8,MIC (Pseudomonas aeruginosa [23]): 8 µg/mL; MIC (Pseudomonas aeruginosa [24]): 8 µg/mL; MIC (Pseudomonas aeruginosa [25]): 2 µg/mL; MIC (Pseudomonas aeruginosa [26]): 2 µg/mL; MIC (Pseudomonas aeruginosa [27]): 2 µg/mL; MIC (Pseudomonas aeruginosa [28]): 2 µg/mL; MIC (Pseudomonas aeruginosa [29]): 32 µg/mL
O=C(O)c1cn(C2CC2)c2cc(N3CCNCC3)c(F)cc2c1=O [CIPROFLOXACIN],,,,,,,,,,,,,MIC (Pseudomonas aeruginosa [30]): 16 µg/mL
